Measurements taken from ChEMBL document CHEMBL2401686, “Synthesis of novel 1-[5-(4-methoxy-phenyl)-[1,3,4]oxadiazol-2-yl]-piperazine derivatives and evaluation of their in vivo anticonvulsant activity” (Eur J Med Chem, 2013).

Experiments:
Mus musculus [1] = assay: Neurotoxicity in mouse assessed as inability to maintain equilibrium on rod at 100 mg/kg, po after 4 hrs by rotarod test relative to control; type: toxicity, organism-based; parameters: dose 100 mg/kg, route oral; settings: in vivo
In short: (§1)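 Mice pre-trained on accelerating rotorod (10 rpm, rod diameter 3.2 cm), then dosed orally at 100 mg/kg. Neurotoxicity is failure to keep equilibrium on the rod for at least 1 min in each of three trials, checked at 0.5, 1, 2 and 4 h. Reported as animals showing neurotoxicity per number tested (n = 4); phenytoin standard.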

Rattus norvegicus [2] = assay: Anticonvulsant activity in Wistar rat maximal electroshock seizure model assessed as decrease in ratio of extension phase and flexion phase at 100 mg/kg, po administered 30 mins prior to test; type: functional
In short: (§2)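 Male Wistar rats, n = 6 per group; 100 mg/kg given orally as solution in 1% sodium carboxymethyl cellulose, 30 min before maximal electroshock; observed 2 min. E/F is extension phase (s)/flexion phase (s). % protection = (control − test)/control × 100 against vehicle control; phenytoin 100 mg/kg reference; mean values.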

Mus musculus [3] = assay: Neurotoxicity in mouse assessed as inability to maintain equilibrium on rod at 100 mg/kg, po after 2 hrs by rotarod test relative to control; type: toxicity, organism-based; parameters: dose 100 mg/kg, route oral; settings: in vivo; in short: as §1
Mus musculus [4] = assay: Neurotoxicity in mouse assessed as inability to maintain equilibrium on rod at 100 mg/kg, po after 0.5 hrs by rotarod test relative to control; type: toxicity, organism-based; parameters: dose 100 mg/kg, route oral; settings: in vivo; in short: as §1
Rattus norvegicus [5] = assay: Anticonvulsant activity in Wistar rat assessed as protection against maximal electroshock-induced seizure at 100 mg/kg, po administered 30 mins prior to test relative to control; type: functional; in short: as §2
Mus musculus [6] = assay: Neurotoxicity in mouse assessed as inability to maintain equilibrium on rod at 100 mg/kg, po after 1 hr by rotarod test relative to control; type: toxicity, organism-based; parameters: dose 100 mg/kg, route oral; settings: in vivo; in short: as §1

Row | SMILES | Activity (Mus musculus [1]) [%] | Ratio (Rattus norvegicus [2]) | Activity (Mus musculus [3]) [%] | Activity (Mus musculus [4]) [%] | Activity (Rattus norvegicus [5]) [%] | Activity (Mus musculus [6]) [%]
1 | O=C1NC(=O)C(c2ccccc2)(c2ccccc2)N1 [PHENYTOIN] | 0 | 1.98 | 0 | 0 | 75.88 | 0
2 | COc1ccc(-c2nnc(N3CCN(S(=O)(=O)c4ccc5ccccc5c4)CC3)o2)cc1 | 25 | 6.96 | 25 | 0 | 31.54 | 0
3 | COc1ccc(-c2nnc(N3CCN(S(=O)(=O)c4ccc(C(C)(C)C)cc4)CC3)o2)cc1 | 0 | 7.64 | 0 | 0 | 17.32 | 0
4 | COc1ccc(-c2nnc(N3CCN(S(=O)(=O)c4ccc(-c5ccccc5)cc4)CC3)o2)cc1 | 0 | 7.11 | 0 | 0 | 23.34 | 0
5 | COc1ccc(-c2nnc(N3CCN(S(=O)(=O)c4ccc(C#N)cc4)CC3)o2)cc1 | 0 | 6.34 | 0 | 0 | 42.4 | 0
6 | COc1ccc(-c2nnc(N3CCN(S(C)(=O)=O)CC3)o2)cc1 | 25 | 8.15 | 25 | 0 | 10.63 | 0
7 | COc1ccc(-c2nnc(N3CCN(S(=O)(=O)c4ccc(I)cc4)CC3)o2)cc1 | 0 | 6.57 | 0 | 0 | 50.43 | 0
8 | COc1ccc(-c2nnc(N3CCN(S(=O)(=O)c4ccc(Br)cc4)CC3)o2)cc1 | 0 | 6.51 | 0 | 0 | 50.79 | 0
9 | COc1ccc(-c2nnc(N3CCN(S(=O)(=O)c4ccc(C)cc4)CC3)o2)cc1 | 25 | 7.68 | 25 | 0 | 17.03 | 0
10 | COc1ccc(-c2nnc(N3CCN(S(=O)(=O)c4ccc(C(F)(F)F)cc4[N+](=O)[O-])CC3)o2)cc1 | – | 1.91 | – | – | 77.64 | –
11 | COc1ccc(-c2nnc(N3CCN(S(=O)(=O)c4ccccc4[N+](=O)[O-])CC3)o2)cc1 | 0 | 5.49 | 0 | 0 | 59.64 | 0
12 | COc1ccc(-c2nnc(N3CCN(S(=O)(=O)c4cccc(C(F)(F)F)c4)CC3)o2)cc1 | 0 | 6.11 | 0 | 0 | 53.01 | 0
13 | COc1ccc(-c2nnc(N3CCN(S(=O)(=O)c4cc(Cl)sc4Cl)CC3)o2)cc1 | 0 | 2.11 | 0 | 0 | 73.47 | 0
14 | COc1ccc(-c2nnc(N3CCN(S(=O)(=O)c4c(C)noc4C)CC3)o2)cc1 | 0 | 2.34 | 0 | 0 | 71.25 | 0
15 | COc1ccc(-c2nnc(N3CCN(S(=O)(=O)c4ccc(Oc5ccccc5)cc4)CC3)o2)cc1 | 0 | 1.96 | 0 | 0 | 74.31 | 0
16 | COc1ccc(-c2nnc(N3CCN(S(=O)(=O)c4ccc(Br)c(C)c4)CC3)o2)cc1 | 0 | 6.29 | 0 | 0 | 52.42 | 0
